Activity calls are given as the source filed them. Unless noted, the calls are words filed in the database; no cut-off is given here.
Assays:
[1] = Cytotoxicity against mouse BMDC assessed as reduction in cell viability
Mus musculus [2] = experiment: (§1) Antiinflammatory activity in DBA/1 mouse assessed as reduction in number of PMA/ionomycin-stimulated gammadelta+ T cells expressing IL-17 at 50 ug/kg, sc administered 2 days prior to collagen challenge continued till day 21 post collagen challenge by flow cytometric analysis relative to control; type: functional, organism-based; conditions: T-cell
How it was run: (§2)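 CIA mice given test agent (1 μg/dose) or PBS subcutaneously on days −2, 0 and 21. Draining lymph node cells (10^6/mL) in complete RPMI were stimulated ± 50 ng/mL PMA plus 500 ng/mL ionomycin, with 10 μg/mL brefeldin A for 5 h at 37 °C. Cells were surface-stained for CD4, CD8 and γδ, fixed and permeabilized, then stained for intracellular IFNγ and IL-17A. Gating used isotype controls. Cell numbers per individual mouse; naive n = 7, treated groups n = 13.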

Mus musculus [3] = experiment: as §1, with “mouse collagen-induced arthritis model” for “mouse”, “CD4+” for “gammadelta+”; type: functional, organism-based; conditions: T-cell; how it was run: as §2
Mus musculus [4] = experiment: as §1, with “mouse collagen-induced arthritis model” for “mouse”, “total DLN” for “gammadelta+ T”, “IFNgamma” for “IL-17”; type: functional, organism-based; how it was run: as §2
[5] = molecular target: T1, Toll-like receptor 9 (Mus musculus) (UniProt Q9EQU3); experiment: Inhibition of TLR9 in BALB/c mouse BMDM assessed as downregulation of CpG-stimulated IL-6 level at 5 ug/ml preincubated for 18 hrs followed by CpG challenge measured after 24 hrs by ELISA relative to control
T1 sequence (whole entry): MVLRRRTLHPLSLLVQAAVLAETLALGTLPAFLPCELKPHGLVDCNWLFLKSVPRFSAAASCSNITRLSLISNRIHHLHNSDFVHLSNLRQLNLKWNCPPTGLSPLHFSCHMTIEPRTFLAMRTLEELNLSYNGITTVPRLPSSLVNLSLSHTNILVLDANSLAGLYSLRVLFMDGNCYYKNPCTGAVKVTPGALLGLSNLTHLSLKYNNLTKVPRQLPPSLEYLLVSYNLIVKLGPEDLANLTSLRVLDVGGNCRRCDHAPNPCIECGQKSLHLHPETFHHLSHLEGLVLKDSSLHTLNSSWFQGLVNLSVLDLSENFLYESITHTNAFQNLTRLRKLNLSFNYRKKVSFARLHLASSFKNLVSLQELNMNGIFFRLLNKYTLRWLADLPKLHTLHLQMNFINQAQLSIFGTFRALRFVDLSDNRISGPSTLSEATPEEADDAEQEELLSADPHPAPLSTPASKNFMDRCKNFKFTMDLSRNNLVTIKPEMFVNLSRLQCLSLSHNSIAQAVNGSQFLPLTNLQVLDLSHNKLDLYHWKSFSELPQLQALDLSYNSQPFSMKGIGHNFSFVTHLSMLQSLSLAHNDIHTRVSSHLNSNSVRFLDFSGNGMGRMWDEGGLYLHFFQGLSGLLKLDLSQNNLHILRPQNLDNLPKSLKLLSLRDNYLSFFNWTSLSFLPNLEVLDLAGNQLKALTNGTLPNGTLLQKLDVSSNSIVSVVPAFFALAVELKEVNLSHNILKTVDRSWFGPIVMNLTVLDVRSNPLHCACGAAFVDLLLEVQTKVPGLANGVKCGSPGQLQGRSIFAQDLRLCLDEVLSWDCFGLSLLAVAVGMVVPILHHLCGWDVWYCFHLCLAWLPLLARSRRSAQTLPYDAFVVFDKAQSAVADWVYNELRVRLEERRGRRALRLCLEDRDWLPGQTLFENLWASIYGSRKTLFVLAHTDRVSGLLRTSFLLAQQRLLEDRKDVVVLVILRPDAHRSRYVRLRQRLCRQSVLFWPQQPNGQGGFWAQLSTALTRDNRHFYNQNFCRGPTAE
How it was run: (§3)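 BALB/c male bone marrow macrophages were differentiated 7 days with L929 supernatant (≥99% CD11b+/F4/80+). Cells were plated at 2 × 10^5/well in triplicate, rested overnight, and given compounds at 5 μg/mL for 18 h. They were then stimulated with 100 ng/mL S. minnesota LPS, 10 ng/mL Pam3CSK4 (BLP) or 0.01 μM CpG for 24 h. Supernatant IL-12p40 and IL-6 were measured by ELISA (sensitivity 16 pg/mL).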

TLR2/TLR6 (Mus musculus) = TLR2/TLR6 (Mus musculus) (UniProt Q9QUN7+Q9EPW9); experiment: Inhibition of TLR2/6 in BALB/c mouse BMDM assessed as downregulation of BLP-stimulated IL-12p40 level at 5 ug/ml preincubated for 18 hrs followed by BLP challenge measured after 24 hrs by ELISA relative to control; type: protein-complex assay; how it was run: as §3
Mus musculus [6] = organism: Mus musculus; experiment: Inhibition of TLR4/IL-1R in BALB/c mouse BMDM assessed as downregulation of LPS-stimulated MyD88 expression at 5 ug/mL preincubated for 2 hrs followed by LPS challenge measured after 18 hrs by flow cytometric analysis (reference value: 127%); values are per cent of control

inhibition [5]: Active
inhibition (TLR2/TLR6 (Mus musculus)): Active
residual activity (Mus musculus [6]): 95.7%
SMILES: CN(C)CCS(=O)(=O)Cc1ccc(Br)cc1
Activity [1]: Non-toxic
Activity (Mus musculus [2]): Active
Activity (Mus musculus [3]): Active
Activity (Mus musculus [4]): Active

— ChEMBL document CHEMBL3108700, “Designing anti-inflammatory drugs from parasitic worms: a synthetic small molecule analogue of the Acanthocheilonema viteae product ES-62 prevents development of collagen-induced arthritis” (J Med Chem, 2013)
